Bioassay records (PubChem BioAssay)
Sampled rows, rich in hits. Any-hit rate of the full collection: about 3.5%.
MrgX1 allo act = positive allosteric modulators of MrgX1, primary screen, HEK293 cells, Fluo-4 calcium flux; Mas-related G-protein coupled receptor member X1 (Homo sapiens), Q96LB2; FDSS; stronger effect = higher value; B-score at 10 µM; actives 0.63% (n = 310,000); AID 588675, 2011;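 active = plate-corrected calcium response at least 3 library SD above typical, normal starting fluorescence, not activating the receptor alone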;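 also: compound read alongside a low EC10 to EC30 dose of BAM8-22 agonist; peak minus trough fluorescence over baseline measured at the second addition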
Target sequence (Q96LB2 whole entry, looked up): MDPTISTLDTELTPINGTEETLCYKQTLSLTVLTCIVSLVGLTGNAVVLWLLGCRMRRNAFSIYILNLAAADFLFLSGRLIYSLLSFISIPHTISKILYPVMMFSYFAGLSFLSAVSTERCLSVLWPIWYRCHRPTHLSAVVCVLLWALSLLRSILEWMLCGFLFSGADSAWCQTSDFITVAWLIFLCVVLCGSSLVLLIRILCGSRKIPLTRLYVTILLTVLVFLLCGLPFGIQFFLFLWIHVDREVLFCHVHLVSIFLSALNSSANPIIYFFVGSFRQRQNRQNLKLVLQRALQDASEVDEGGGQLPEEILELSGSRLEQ
RGS4 inh = RGS4 inhibitors, primary screen, cell-based, HEK293 M3R inducible RGS4, calcium flux. Fluo-4 calcium flux; stronger effect = higher value; triggered by carbachol at its EC20. Regulator of G-protein signaling 4 (Homo sapiens), P49798. actives 0.45% (n = 310,000). B-score at 10 µM. AID 463165, 2010;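 active = B-score, a plate-corrected calcium signal, over three deviations above library mean, with baseline fluorescence within five deviations of library mean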;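 also: RGS4 expression induced by doxycycline in cells with stable M3 receptor; B-score is computed from the integrated fluorescence ratio over baseline after carbachol; higher B-score means a larger calcium signal and so more RGS4 inhibition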
Target sequence (P49798 whole entry, looked up): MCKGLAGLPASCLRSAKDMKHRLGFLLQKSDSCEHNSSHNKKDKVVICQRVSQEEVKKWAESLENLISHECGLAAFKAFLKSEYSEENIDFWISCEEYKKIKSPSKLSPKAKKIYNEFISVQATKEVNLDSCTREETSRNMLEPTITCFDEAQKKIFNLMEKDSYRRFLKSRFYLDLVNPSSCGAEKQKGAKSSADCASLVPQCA
MrgX1 ag = agonists of human MrgX1 receptor, primary screen, HEK293 cells, Fluo-4 calcium flux; actives 0.44% (n = 310,000); Fluo-4 calcium fluorescence, agonist mode; stronger effect = higher value; Mas-related G-protein coupled receptor member X1 (Homo sapiens), Q96LB2; B-score at 10 µM;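 active = calcium response B-score plate-corrected fluorescence ratio at least 3 library SD, with starting fluorescence B-score inside 5 SD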
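Material: HEK293 cells stably expressing human MrgX1 receptor | Quantity: 15,000 cells per well | Times: Cells plated overnight, dye loaded 0.5 h 37 °C, 0.5 h room temperature | Measured by: Kinetic Fluo-4 NW fluorescence of intracellular calcium | Control set: Positive and negative controls per plate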
MrgX1 antag = antagonists of human MrgX1 receptor, primary screen, HEK293 cells, Fluo-4 calcium flux. B-score at 10 µM. actives 1.3% (n = 310,000). BAM8-22 antagonism; stronger effect = lower value. Mas-related G-protein coupled receptor member X1 (Homo sapiens), Q96LB2;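 active = calcium-response B-score plate-corrected more than 3 library SD below zero, starting fluorescence within 5 deviations, no agonist response on first addition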;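 also: peak minus trough fluorescence over baseline after final BAM8-22 challenge near maximal dose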
RGS4 pot = RGS4 potentiators or activators, primary screen, cell-based, HEK293 M3R inducible RGS4, calcium flux; carbachol calcium flux Fluo4; stronger effect = lower value; B-score at 10 µM; actives 0.92% (n = 310,000);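 active = B-score of the integrated calcium signal more than 4 SD below the library mean, with starting fluorescence not abnormally high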;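 also: negative B-score means reduced calcium response which marks RGS4 activation or potentiation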
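Material: M3R-expressing HEK293 line, RGS4 induced by doxycycline | Schedule: Overnight RGS4 induction, 30 min dye load 37 °C, 20 min compound RT | Measured by: Fluo4 fluorescence kinetic imaging of calcium | Read-out: Integrated calcium ratio converted to B score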
Hits are given with their value; . = inactive; / = no result shown.

SMILES	MrgX1 allo act	RGS4 inh	MrgX1 ag	MrgX1 antag	RGS4 pot
Cc1sc2ncnc(SCC(=O)NNC(=O)c3ccco3)c2c1C	.	.	.	.	.
O=C(Cc1ccccc1)NC1CCN(Cc2ccccc2)CC1	.	.	.	.	.
COc1ccc(CC(C)Nc2ccccc2F)cc1 (centres undefined)	.	.	.	.	.
C#CCOCCOCCOCCNc1nc(N2CCN(C(=O)CCCCCCCCCCNC(=O)[C@H](CCCCN)n3cc(C)nn3)CC2)nc(N2CCN(C(=O)CCCCCCCCCCNC(=O)[C@@H]([C@H](C)CC)n3cc(CCCCCN)nn3)CC2)n1	.	/	120	.	/
O=C(COc1ccccc1-c1ccccc1)c1ccccc1	.	.	.	.	.
CN(C(=O)COC(=O)c1cccc(S(=O)(=O)N2CCCCCC2)c1)C1CCS(=O)(=O)C1 (centres undefined)	.	.	.	.	.
CC(/C=N/n1c(-c2cccnc2)n[nH]c1=S)=C\c1ccco1	.	.	.	.	.
COC(=O)c1sc(NC(=O)CCCn2nc([N+](=O)[O-])cc2C)c(C(=O)OC)c1C	.	.	.	-6.13	.
CCOC(=O)C1C(=O)C=C(c2ccc(Br)cc2)CC1c1ccco1 (centres undefined)	.	.	.	-5.7	.
COc1ccc(-c2csc3ncnc(NCCCO)c23)cc1	.	.	33	.	.
CCCCCCCCn1ccc(=N)cc1	.	.	.	.	.
COCCNC(=O)C(c1ccc(C)cc1)N(Cc1cccs1)C(=O)CCC(=O)Nc1ccccn1 (centres undefined)	.	.	.	.	.
CCOc1cc(/C=C2/SC(=S)NC2=O)ccc1OC(=O)c1ccco1	.	.	.	.	.
CC(C)Oc1ccc(OCCCN2CCCCCC2)cc1	.	.	.	.	-7.2
CN1CC=C2C(C#N)=C(N)C(C#N)(C#N)C(c3cccc(Cl)c3Cl)C2C1 (centres undefined)	.	.	.	-5.53	.
Cc1cccc[n+]1C1C(c2ccccc2)C(C#N)=C(C(=C=[N-])C#N)NC1(O)C1CC1 (centres undefined)	.	.	43	.	.
CCC(C)c1ccccc1NC(=O)COC(=O)c1ccc(C)c(NC(=O)c2ccco2)c1 (centres undefined)	.	.	.	.	.
COc1ccc(CN(CCC(c2ccc(F)cc2)C2CCOC(C)(C)C2)C(=O)c2ccco2)cc1 (centres undefined)	.	.	.	.	-8.2
COc1ccc(OC)c(C2C3CN(C(C)C)CC=C3C(C#N)=C(N)C2(C#N)C#N)c1 (centres undefined)	.	.	27.1	.	.
O=S(=O)(c1ccc(Cl)c(Cl)c1)c1snnc1-c1ccccc1	/	.	/	/	-7.3
CCOC(=O)c1cc(C)nc(Sc2ccc(C)cc2)c1C#N	.	.	.	.	.
CN1/C(=C\C=C2/SC(=S)N(CC(=O)O)C2=O)C(C)(C)c2ccccc21	.	.	.	.	.
COCCn1c(=O)[nH]c(=O)c2c1nc(-c1ccc(-c3ccc(Cl)cc3[N+](=O)[O-])o1)n2Cc1ccccc1	.	.	.	.	.
Cc1ccc(C(=O)/C=C/c2ccccc2)o1	.	.	27.6	.	.
O=S(=O)(/C(=C/c1ccc(C(F)(F)F)cc1)c1nc2ccccc2[nH]1)c1ccccc1	.	22.2	.	.	.
SMILES	MrgX1 allo act	RGS4 inh	MrgX1 ag	MrgX1 antag	RGS4 pot
CCn1c(SCc2cccc(C(F)(F)F)c2)nnc1-c1ccco1	.	.	.	-6.4	.
O=C(NCCCN1CCCC1)c1ccc2c(c1)N(Cc1ccccc1)CCS2	.	.	.	.	-7.4
COc1ccc(N/C(=C(/C(Cl)=C(Cl)Cl)[N+](=O)[O-])n2nnc3ccccc32)cc1	.	.	.	.	.
CCn1ncc([C@@H]2C[C@H]3CN(Cc4ccccc4C)C(=O)[C@]34CCCN24)c1C	.	.	.	.	.
COc1cc(C(=O)N/N=C/c2ccc(OC(=O)c3cccc(C)c3)c(OC)c2)ccc1O	.	.	.	.	-7.1
CC(CCc1ccccc1)NC(=O)C(=O)NCCO (centres undefined)	.	.	.	.	.
CSc1ccc(CN2CCC(CO)(CCOc3ccccc3)CC2)cc1	.	.	.	.	-6.99
C/C(CC(=O)Nc1ccc2c(c1)OCCO2)=N\NC(=O)c1ccccn1	.	.	.	.	.
O=C(O)CN1C(=O)/C(=C/c2cccc(Cl)c2)Oc2ccccc21	.	.	.	.	.
CC(=O)/C(=N/Nc1ccc(Br)cc1)N1CCCc2ccccc21	.	.	.	.	-7.73
OC(c1cc(-c2ccc(Cl)cc2)nc2ccccc12)C1CCCCN1 (centres undefined)	.	.	.	.	.
CCOC(=O)Cc1csc(NC(=O)c2csc(C)c2)n1	.	.	.	.	.
O=C1/C(=C/c2c[nH]c3ccccc23)CCC/C1=C\c1c[nH]c2ccccc12	8.6	.	.	.	.
COc1ccc(NC(=O)CN2CCN(c3ccc(F)cc3)CC2)cc1	.	.	.	.	.
CCSC1(SCC)N=C(N)C2(C#N)C(c3ccc(F)cc3)C12C#N (centres undefined)	.	.	29	.	.
CCCS(=O)(=O)c1nnnn1-c1cccc(OC)c1	.	.	50	.	.
CCc1ccc(Nc2n[n+](-c3ccccc3)c(/C=C/c3ccccc3)s2)cc1	7.4	.	.	.	.
Cc1cc(Br)ccc1OCCOCCN1CCCC1	.	.	.	.	.
Cc1cc(=O)[nH]c(N2CCN(Cc3ccccc3)CC2)n1	.	.	.	.	.
COC(=O)Cn1c(=NC(=O)c2sc3ccccc3c2Cl)sc2cc(S(N)(=O)=O)ccc21	.	.	.	.	.
Cc1ccccc1OCC(=O)N/N=C/c1ccc2c(c1)OCCO2	6.5	.	.	.	.
Cc1ccc2nc(N(CCCN(C)C)C(=O)c3ccc(S(=O)(=O)N4CCc5ccccc5C4)cc3)sc2c1	.	.	.	.	-7.8
Cc1ccc(C(=O)c2cc([N+](=O)[O-])ccc2N2CCCCC2)cc1C	.	.	.	.	-7.6
CC(Sc1nnc(-c2ccc(OC(F)F)cc2)o1)C(=O)NCC1CCCO1 (centres undefined)	.	.	.	.	.
Cc1cc(C(=O)COC(=O)CC2Sc3ccccc3NC2=O)c(C)n1-c1cccc(C(F)(F)F)c1 (centres undefined)	.	.	.	.	-8.2
Cc1ccc(C(=O)C(c2ccccc2)N2Cc3ccccc3C2=N)cc1 (centres undefined)	.	.	.	.	-8.1
COc1ccc(NS(=O)(=O)c2ccc(O)c(NC(=O)c3ccc(S(=O)(=O)N4CCCC4)cc3)c2)cc1	.	.	.	.	.
